Data reported in ChEMBL document CHEMBL1158729, “Antioxidant phenolic glycosides from Moricandia arvensis” (J Nat Prod, 2005).
Values after ≈ are worked out from the molar mass of the structure shown. Active and inactive are the calls of the source. The calls are words filed in the database; no cut-off is given here.

Key:
Assay type in all cases: functional
[1] = Antioxidant activity assessed as reduction of […]/ferricyanide complex after 20 mins
Method in brief: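 Samples (0.02-1.0 mg) in water, mixed with […] phosphate buffer pH 6.6 and 1% potassium ferricyanide, 20 min at 50 °C. Reaction stopped with 10% TCA, centrifuged, and supernatant mixed with water and 0.1% FeCl3. A700 read against blank. Means of three independent samples fitted by linear regression. IC50 taken as the concentration giving an absorbance change of 0.50. α-Tocopherol and quercetin used as standards.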

[2] = tested on: Radical scavenging activity; assay: Antioxidant activity assessed as DPPH radical scavenging activity at 15 ug/mL after 30 to 45 mins
Method in brief: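 Sample added to freshly prepared 0.004% DPPH in MeOH (final-volume ratio 50:950 µL), vortexed 15 s. Absorbance at 515 nm read at room temperature after 30-45 min, once steady state was reached. Triplicate. % inhibition = (1 − As/A0) × 100 against control. α-Tocopherol and quercetin used as standards.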

[3] = Antioxidant activity assessed as ABTS radical scavenging activity after 15 mins by TEAC method
Method in brief: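 ABTS radical cation formed from 7 mM ABTS with potassium persulfate (2.4 mM final), held 16 h dark at room temperature, then diluted with water to A734 0.700 ± 0.03. Samples in H2O-EtOH at 5-8 concentrations (0 to 20 µM final). A734 decrease read at 1, 2, 5, 10, 15 min, triplicate, with solvent blanks. Expressed as mM Trolox equivalent to 1.0 mM or 1 mg/mL sample.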

Compound | IC50 [1] | Activity [2] | Trolox equivalent antioxidant capacity (TEAC) [3] | Activity [1] | Activity [3]
C[C@@H]1O[C@@H](Oc2cc(O)c3c(=O)c(O[C@@H]4O[C@H](CO)[C@@H](O)[C@H](O)[C@H]4O)c(-c4ccc(O[C@@H]5O[C@H](CO)[C@@H](O)[C@H](O)[C@H]5O)c(O)c4)oc3c2)[C@H](O)[C@H](O)[C@H]1O [MORICANDIN] | 48.1 µg/mL (≈ 62.3 µM) | 60% | 1.23 mM | – | –
O=C(O[C@@H]1O[C@H](CO)[C@@H](O)[C@H](O)[C@H]1O)c1ccc(O)cc1 | – | – | – | inactive | inactive
COC(=O)/C=C/c1ccc(O[C@@H]2O[C@H](CO)[C@@H](O)[C@H](O)[C@H]2O)c(O)c1 | 486.2 µg/mL (≈ 1360 µM) | – | 0.89 mM | – | –
Cc1c(C)c2c(c(C)c1O)CC[C@@](C)(CCC[C@H](C)CCC[C@H](C)CCCC(C)C)O2 [ALPHA-TOCOPHEROL] | 106.9 µg/mL (≈ 248 µM) | 87% | – | – | –
O=C(/C=C/c1ccc(O[C@@H]2O[C@H](CO)[C@@H](O)[C@H](O)[C@H]2O)c(O)c1)O[C@@H]1O[C@H](CO)[C@@H](O)[C@H](O)[C@H]1O | 95.9 µg/mL (≈ 190 µM) | – | 1.06 mM | – | –
O=C(O[C@@H]1O[C@H](CO)[C@@H](O)[C@H](O)[C@H]1O)c1ccc(O[C@@H]2O[C@H](CO)[C@@H](O)[C@H](O)[C@H]2O)cc1 | 735.4 µg/mL (≈ 1590 µM) | – | 0.28 mM | – | –
O=C(/C=C/c1ccc(O)c(O)c1)O[C@@H]1O[C@H](CO)[C@@H](O)[C@H](O)[C@H]1O | 33.5 µg/mL (≈ 97.9 µM) | 72% | 1.91 mM | – | –
O=c1c(O)c(-c2ccc(O)c(O)c2)oc2cc(O)cc(O)c12 [QUERCETIN] | 24.4 µg/mL (≈ 80.7 µM) | 87% | – | – | 4.26 mM
COC(=O)/C=C/c1cc(O)cc(O[C@@H]2O[C@H](CO)[C@@H](O)[C@H](O)[C@H]2O)c1 | 630.8 µg/mL (≈ 1770 µM) | – | 0.35 mM | – | –
OC[C@H]1O[C@@H](OCCc2ccccc2)[C@H](O)[C@@H](O)[C@@H]1O | – | – | – | inactive | inactive
